Assay results taken from ChEMBL document CHEMBL1275556, “High prevalence of plasmid-mediated quinolone resistance genes qnr and aac(6')-Ib-cr in clinical isolates of Enterobacteriaceae from nine teaching hospitals in China” (2008).
Values after ≈ are worked out from the molar mass of the structure shown.

What was measured:
Escherichia coli [1] = experiment: Antimicrobial activity against aac(6')-Ib-cr-negative Escherichia coli PU12T harboring wild-type GyrA, GyrB, ParC and qnrS genes by agar dilution method; assay type: functional
Outline: (§1)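 MICs were determined by the CLSI agar dilution method (M7-A7) and interpreted against CLSI M100-S17 breakpoints.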

Citrobacter freundii [2] = experiment: Antimicrobial activity against aac(6')-Ib-cr-positive Citrobacter freundii PU55 harboring GyrA T83I, ParC S80I mutant, wild-type GyrB, qnrA genes by agar dilution method; assay type: functional; outline: as §1
Enterobacter cloacae [3] = experiment: Antimicrobial activity against aac(6')-Ib-cr-negative Enterobacter cloacae SH39 harboring GyrA S83I, ParC S80I mutant, wild-type GyrB and qnrA genes by agar dilution method; assay type: functional
Klebsiella pneumoniae [4] = experiment: Antimicrobial activity against aac(6')-Ib-cr-negative Klebsiella pneumoniae SY22 harboring GyrA S83I, ParC S80I mutant, wild-type GyrB and qnrS genes by agar dilution method; assay type: functional; outline: as §1
Klebsiella pneumoniae [5] = experiment: Antimicrobial activity against aac(6')-Ib-cr-negative Klebsiella pneumoniae SY22T harboring qnrS gene by agar dilution method; assay type: functional; outline: as §1
Klebsiella pneumoniae [6] = experiment: Antimicrobial activity against aac(6')-Ib-cr-positive Klebsiella pneumoniae SY26 harboring GyrA S83I, ParC S80I mutant, wild-type GyrB and qnrB genes by agar dilution method; assay type: functional
Outline: (§2)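 MICs were determined on clinical isolates by CLSI agar dilution (M7-A7) and interpreted against CLSI M100-S17 breakpoints.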

Klebsiella pneumoniae [7] = experiment: Antimicrobial activity against aac(6')-Ib-cr-positive Klebsiella pneumoniae SY26T harboring wild-type GyrA, ParC, GyrB and qnrB genes by agar dilution method; assay type: functional
Outline: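 Transconjugants were made by conjugating a qnr/aac(6')-Ib-cr donor with azide-resistant E. coli J53. MICs were read by CLSI agar dilution (M7-A7) and interpreted per M100-S17.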

Citrobacter freundii [8] = experiment: Antimicrobial activity against aac(6')-Ib-cr-positive Citrobacter freundii TJ15 harboring GyrA T83I, ParC S80I mutant, wild-type GyrB, qnrB genes by agar dilution method; assay type: functional; outline: as §1
Citrobacter freundii [9] = experiment: Antimicrobial activity against aac(6')-Ib-cr-positive Citrobacter freundii TJ15T harboring wild-type GyrA, ParC, GyrB genes by agar dilution method; assay type: functional; outline: as §1
Enterobacter cloacae [10] = experiment: Antimicrobial activity against aac(6')-Ib-cr-negative Enterobacter cloacae WH42 harboring wild-type GyrA, ParC, GyrB and qnrA genes by agar dilution method; assay type: functional
Enterobacter cloacae [11] = experiment: Antimicrobial activity against aac(6')-Ib-cr-negative Enterobacter cloacae WH42T harboring qnrA gene by agar dilution method; assay type: functional
Klebsiella pneumoniae [12] = experiment: Antimicrobial activity against aac(6')-Ib-cr-positive Klebsiella pneumoniae WH99 harboring wild-type GyrA, ParC, GyrB and qnrB genes by agar dilution method; assay type: functional; outline: as §2
Klebsiella pneumoniae [13] = experiment: Antimicrobial activity against aac(6')-Ib-cr-positive Klebsiella pneumoniae WH99T harboring qnrB gene by agar dilution method; assay type: functional
Outline: (§3)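 Transconjugants were made by conjugating a qnr/aac(6')-Ib-cr donor with azide-resistant E. coli J53. Selection used Trypticase soy agar with sodium azide 150 µg/ml and sulfamethoxazole 180 µg/ml. […] MICs were read by CLSI agar dilution (M7-A7) and interpreted per M100-S17.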

Escherichia coli [14] = experiment: Antimicrobial activity against aac(6')-Ib-cr-negative Escherichia coli PU12 harboring GyrA S83L mutant, wild-type GyrB, ParC and qnrS genes by agar dilution method; assay type: functional; outline: as §1
Escherichia coli [15] = experiment: Antimicrobial activity against aac(6')-Ib-cr-positive Escherichia coli FJ3 harboring GyrA S83L, ParC S80R mutant, wild-type GyrB and qnrB genes by agar dilution method; assay type: functional; outline: as §1
Escherichia coli [16] = experiment: Antimicrobial activity against aac(6')-Ib-cr-positive Escherichia coli FJ3T harboring wild-type GyrA, ParC, GyrB and qnrB genes by agar dilution method
Enterobacter cloacae [17] = experiment: Antimicrobial activity against aac(6')-Ib-cr-negative Enterobacter cloacae FJ61 harboring GyrA S83I, GyrA D87A, ParC S80I mutant, wild-type GyrB and qnrS genes by agar dilution method; assay type: functional
Enterobacter cloacae [18] = experiment: Antimicrobial activity against aac(6')-Ib-cr-positive Enterobacter cloacae FJ63 harboring GyrA S83I, GyrA D87A, ParC S80I mutant, wild-type GyrB and qnrS genes by agar dilution method; assay type: functional
Enterobacter cloacae [19] = experiment: Antimicrobial activity against aac(6')-Ib-cr-positive Enterobacter cloacae FJ63T harboring qnrS gene by agar dilution method; assay type: functional
Enterobacter cloacae [20] = experiment: Antimicrobial activity against aac(6')-Ib-cr-negative Enterobacter cloacae FJ67 harboring […] and qnrS genes by agar dilution method; assay type: functional
Enterobacter cloacae [21] = experiment: Antimicrobial activity against aac(6')-Ib-cr-negative Enterobacter cloacae FJ67T harboring qnrS gene by agar dilution method; assay type: functional
Klebsiella pneumoniae [22] = experiment: Antimicrobial activity against aac(6')-Ib-cr-positive Klebsiella pneumoniae GZ40 harboring GyrA S83I, ParC S80I mutant, wild-type GyrB and qnrB genes by agar dilution method; assay type: functional; outline: as §1
Enterobacter cloacae [23] = experiment: Antimicrobial activity against aac(6')-Ib-cr-negative Enterobacter cloacae GZ47 harboring qnrB and qnrS genes by agar dilution method; assay type: functional
Enterobacter cloacae [24] = experiment: Antimicrobial activity against aac(6')-Ib-cr-negative Enterobacter cloacae GZ47T harboring qnrB gene by agar dilution method; assay type: functional
Enterobacter cloacae [25] = experiment: Antimicrobial activity against aac(6')-Ib-cr-negative Enterobacter cloacae GZ51 harboring qnrA gene by agar dilution method; assay type: functional
Enterobacter cloacae [26] = experiment: Antimicrobial activity against aac(6')-Ib-cr-negative Enterobacter cloacae GZ51T harboring qnrA gene by agar dilution method; assay type: functional
Citrobacter freundii [27] = experiment: Antimicrobial activity against aac(6')-Ib-cr-positive Citrobacter freundii JN1 harboring GyrA T83I, ParC S80I mutant, wild-type GyrB and qnrA genes by agar dilution method; assay type: functional; outline: as §1
Citrobacter freundii [28] = experiment: Antimicrobial activity against aac(6')-Ib-cr-positive Citrobacter freundii JN1T by agar dilution method; assay type: functional; outline: as §1
Klebsiella pneumoniae [29] = experiment: Antimicrobial activity against aac(6')-Ib-cr-positive Klebsiella pneumoniae JN132 harboring GyrA S83I, ParC S80I mutant, wild-type GyrB and qnrB genes by agar dilution method; assay type: functional; outline: as §2
Klebsiella pneumoniae [30] = experiment: Antimicrobial activity against aac(6')-Ib-cr-positive Klebsiella pneumoniae JN132T harboring qnrB gene by agar dilution method; assay type: functional; outline: as §3
Klebsiella pneumoniae [31] = experiment: Antimicrobial activity against aac(6')-Ib-cr-positive Klebsiella pneumoniae JN41 harboring GyrA S83I, ParC S80I mutant, wild-type GyrB and qnrB genes by agar dilution method; assay type: functional; outline: as §2
Klebsiella pneumoniae [32] = experiment: Antimicrobial activity against aac(6')-Ib-cr-positive Klebsiella pneumoniae JN41T harboring qnrB gene by agar dilution method; assay type: functional; outline: as §3
Citrobacter freundii [33] = experiment: Antimicrobial activity against aac(6')-Ib-cr-negative Citrobacter freundii JN64 harboring GyrA T83I, wild-type ParC, GyrB and qnrA genes by agar dilution method; assay type: functional; outline: as §1
Citrobacter freundii [34] = experiment: Antimicrobial activity against aac(6')-Ib-cr-negative Citrobacter freundii JN64T harboring qnrA gene by agar dilution method; assay type: functional; outline: as §1
Citrobacter freundii [35] = experiment: Antimicrobial activity against aac(6')-Ib-cr-positive Citrobacter freundii JS33 harboring GyrA T83I mutant, wild-type ParC, GyrB, qnrA and qnrB genes by agar dilution method; assay type: functional; outline: as §1
Enterobacter cloacae [36] = experiment: Antimicrobial activity against aac(6')-Ib-cr-negative Enterobacter cloacae SH39T harboring qnrA gene by agar dilution method; assay type: functional
Enterobacter cloacae [37] = experiment: Antimicrobial activity against aac(6')-Ib-cr-negative Enterobacter cloacae FJ61T harboring qnrS gene by agar dilution method; assay type: functional
Citrobacter freundii [38] = experiment: Antimicrobial activity against aac(6')-Ib-cr-positive Citrobacter freundii JS33T harboring qnrA gene by agar dilution method; assay type: functional; outline: as §1

Compound	MIC (Escherichia coli [1]) [µg/mL]	MIC (Citrobacter freundii [2]) [µg/mL]	MIC (Enterobacter cloacae [3]) [µg/mL]	MIC (Klebsiella pneumoniae [4]) [µg/mL]	MIC (Klebsiella pneumoniae [5]) [µg/mL]	MIC (Klebsiella pneumoniae [6]) [µg/mL]	MIC (Klebsiella pneumoniae [7]) [µg/mL]	MIC (Citrobacter freundii [8]) [µg/mL]	MIC (Citrobacter freundii [9]) [µg/mL]	MIC (Enterobacter cloacae [10]) [µg/mL]	MIC (Enterobacter cloacae [11]) [µg/mL]	MIC (Klebsiella pneumoniae [12]) [µg/mL]	MIC (Klebsiella pneumoniae [13]) [µg/mL]	MIC (Escherichia coli [14]) [µg/mL]	MIC (Escherichia coli [15]) [µg/mL]	MIC (Enterobacter cloacae [17]) [µg/mL]	MIC (Enterobacter cloacae [18]) [µg/mL]	MIC (Enterobacter cloacae [19]) [µg/mL]	MIC (Enterobacter cloacae [20]) [µg/mL]	MIC (Enterobacter cloacae [21]) [µg/mL]	other results
CC(C)(O/N=C(\C(=O)N[C@@H]1C(=O)N2C(C(=O)[O-])=C(C[n+]3ccccc3)CS[C@H]12)c1csc(N)n1)C(=O)O [CEFTAZIDIME]	1 (≈ 1.83 µM)	64 (≈ 117 µM)	2 (≈ 3.66 µM)	4 (≈ 7.32 µM)	1 (≈ 1.83 µM)	256 (≈ 468 µM)	16 (≈ 29.3 µM)	4 (≈ 7.32 µM)	2 (≈ 3.66 µM)	256 (≈ 468 µM)	16 (≈ 29.3 µM)	16 (≈ 29.3 µM)	4 (≈ 7.32 µM)	4 (≈ 7.32 µM)	4 (≈ 7.32 µM)	16 (≈ 29.3 µM)	128 (≈ 234 µM)	4 (≈ 7.32 µM)	4 (≈ 7.32 µM)	4 (≈ 7.32 µM)	MIC (Escherichia coli [16]): 2 µg/mL (≈ 3.66 µM); MIC (Klebsiella pneumoniae [22]): 256 µg/mL (≈ 468 µM); MIC (Enterobacter cloacae [23]): 128 µg/mL (≈ 234 µM); MIC (Enterobacter cloacae [24]): 2 µg/mL (≈ 3.66 µM); MIC (Enterobacter cloacae [25]): 64 µg/mL (≈ 117 µM); MIC (Enterobacter cloacae [26]): 32 µg/mL (≈ 58.5 µM); MIC (Citrobacter freundii [27]): 64 µg/mL (≈ 117 µM); MIC (Citrobacter freundii [28]): 1 µg/mL (≈ 1.83 µM); MIC (Klebsiella pneumoniae [29]): 32 µg/mL (≈ 58.5 µM); MIC (Klebsiella pneumoniae [30]): 32 µg/mL (≈ 58.5 µM); MIC (Klebsiella pneumoniae [31]): 2 µg/mL (≈ 3.66 µM); MIC (Klebsiella pneumoniae [32]): 1 µg/mL (≈ 1.83 µM); MIC (Citrobacter freundii [33]): 64 µg/mL (≈ 117 µM); MIC (Citrobacter freundii [34]): 2 µg/mL (≈ 3.66 µM); MIC (Citrobacter freundii [35]): 16 µg/mL (≈ 29.3 µM)
GENTAMICIN	1	1	8	128	32	> 256	> 256	256	1	16	8	128	128	2	128	128	> 256	> 256	2	1	MIC (Enterobacter cloacae [36]): 4 µg/mL; MIC (Enterobacter cloacae [37]): 1 µg/mL; MIC (Klebsiella pneumoniae [22]): 1 µg/mL; MIC (Enterobacter cloacae [23]): 256 µg/mL; MIC (Enterobacter cloacae [24]): 128 µg/mL; MIC (Enterobacter cloacae [25]): > 256 µg/mL; MIC (Enterobacter cloacae [26]): > 256 µg/mL; MIC (Citrobacter freundii [27]): 1 µg/mL; MIC (Citrobacter freundii [28]): 1 µg/mL; MIC (Klebsiella pneumoniae [29]): > 256 µg/mL; MIC (Klebsiella pneumoniae [30]): > 256 µg/mL; MIC (Klebsiella pneumoniae [31]): 1 µg/mL; MIC (Klebsiella pneumoniae [32]): 1 µg/mL; MIC (Citrobacter freundii [33]): > 256 µg/mL; MIC (Citrobacter freundii [34]): > 256 µg/mL; MIC (Citrobacter freundii [35]): 64 µg/mL; MIC (Citrobacter freundii [38]): 16 µg/mL
